Experiment [1] in a line: inhibitors of TNFa-induced NFkB p65 translocation, primary screen, imaging, HUVEC, MLSMR starter and 10KST1 sets (AID 438;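 active = inhibition above 20% together with a positive visual image hit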;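 note: compound added about 3h40 before a 20 min TNFalpha stimulation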;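 for inhibition: signal is the nuclear over cytoplasmic p65 intensity ratio per well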). Conditions: HUVEC TNFa-induced p65 nuclear translocation; cell count: measured here: nuclei count (cytotoxicity indicator), at 2.08 µM; inhibition: at 2 µM, stronger effect = higher value, 0% TNFa-plus-vehicle, 100% no-TNFa wells.
A short description of experiment [2]: endothelial E-selectin expression blockers – imaging, HUVEC, immunofluorescence, MLSMR starter and 10KST1 sets, primary screen (AID 487;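 active = visually confirmed hit in the image check and inhibition above 20%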;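 for inhibition: signal is fraction of cell area covered by stained E-selectin grains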;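 for nuclei count: 100% = median nuclei count of all wells on the same plate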). Conditions: HUVEC TNFalpha-induced E-selectin immunofluorescence imaging, at 2 µM; inhibition: stronger effect = higher value; nuclei count: measured here: cell number, toxicity.
Experiment [3] in a line: Primary imaging screen for DUSP6 inhibitors that restore phospho-Erk in transfected HeLa cells, chemical complementation (AID 609).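 For inhibition: phospho-Erk level distribution per well compared with pooled transfected vehicle control wells.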 Particulars: HeLa MKP-3 transfected, phospho-Erk imaging KS statistic, at 10 µM, cells stimulated with TPA for 15 min.
For experiment [4], the target named is Dual specificity protein phosphatase 6 (Homo sapiens) (UniProt Q16828). The description is as above. Particulars: HeLa MKP-3 transfected, phospho-Erk imaging KS statistic; at 10 µM; stronger effect = higher value; cells stimulated with TPA for 15 min.
Dual specificity protein phosphatase 6 (Homo sapiens), sequence (Q16828 whole entry, looked up): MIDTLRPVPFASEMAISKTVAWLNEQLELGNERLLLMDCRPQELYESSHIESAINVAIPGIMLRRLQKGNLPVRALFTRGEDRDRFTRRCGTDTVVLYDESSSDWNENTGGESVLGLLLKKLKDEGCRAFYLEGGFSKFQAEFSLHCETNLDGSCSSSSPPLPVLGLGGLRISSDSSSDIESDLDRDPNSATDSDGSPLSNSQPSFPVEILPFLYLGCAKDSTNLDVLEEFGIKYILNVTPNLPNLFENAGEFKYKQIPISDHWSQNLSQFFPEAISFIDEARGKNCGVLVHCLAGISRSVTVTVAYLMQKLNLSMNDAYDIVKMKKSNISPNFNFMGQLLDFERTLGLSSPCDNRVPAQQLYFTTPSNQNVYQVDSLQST
For experiment [5], the target named is Voltage-gated potassium channel subunit beta-2 (Rattus norvegicus) (UniProt P62483). Briefly: inhibitors of rat Kvbeta2 reductase activity – biochemical, NADPH fluorescence, primary screen (AID 622;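 active = fluorescence slope higher than the sample average by over 3 SD, cut at about -0.22 in these data, passing the limit was not always enough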;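 note: slope of raw intensity against log time taken from 70 to 1610 s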). Particulars: recombinant KvBeta, 4-cyanobenzaldehyde reduction, at 10 µM, stronger effect = higher value.
Voltage-gated potassium channel subunit beta-2 (Rattus norvegicus), sequence (P62483 whole entry, looked up): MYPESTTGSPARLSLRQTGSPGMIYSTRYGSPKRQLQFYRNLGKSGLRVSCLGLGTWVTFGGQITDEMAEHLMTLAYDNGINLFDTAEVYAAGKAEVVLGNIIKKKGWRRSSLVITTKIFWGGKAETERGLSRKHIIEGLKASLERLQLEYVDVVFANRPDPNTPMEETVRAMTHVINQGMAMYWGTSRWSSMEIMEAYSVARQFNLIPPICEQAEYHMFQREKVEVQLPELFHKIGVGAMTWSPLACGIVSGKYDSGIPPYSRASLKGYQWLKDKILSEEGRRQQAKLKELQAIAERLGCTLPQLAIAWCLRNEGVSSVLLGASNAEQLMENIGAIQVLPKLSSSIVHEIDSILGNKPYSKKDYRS
The target is the same in experiment [6]. Description: enhancers of rat Kvbeta2 NADPH turnover – biochemical, NADPH fluorescence, primary screen (AID 623;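 active = NADPH fluorescence slope more negative than the mean of all samples by about 3 SD, 99.7% confidence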;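 note: fluorescence intensity change per second fitted from 20 to 320 s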). Conditions: Recombinant KvBeta, NADPH fluorescence decrease slope, 10 min; at 10 µM; stronger effect = lower value.
Experiment [7] deals with Alpha-2C adrenergic receptor (Homo sapiens) (UniProt P18825). Description: compounds altering alpha2C-coupled GIRK flux – cell-based, HEK293 alpha2C/GIRK1/2, thallium flux, primary screen (AID 624;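 active = fluorescence slope after compound addition differing from the mean of all screened samples at 99.7% confidence, in either direction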;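 note: slope of fluorescence ratio to pre-addition baseline per second over 15 to 24 s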). Conditions: thallium flux BTC fluorescence, at 10 µM, actives lie on both sides.
Alpha-2C adrenergic receptor (Homo sapiens), sequence (P18825 whole entry, looked up): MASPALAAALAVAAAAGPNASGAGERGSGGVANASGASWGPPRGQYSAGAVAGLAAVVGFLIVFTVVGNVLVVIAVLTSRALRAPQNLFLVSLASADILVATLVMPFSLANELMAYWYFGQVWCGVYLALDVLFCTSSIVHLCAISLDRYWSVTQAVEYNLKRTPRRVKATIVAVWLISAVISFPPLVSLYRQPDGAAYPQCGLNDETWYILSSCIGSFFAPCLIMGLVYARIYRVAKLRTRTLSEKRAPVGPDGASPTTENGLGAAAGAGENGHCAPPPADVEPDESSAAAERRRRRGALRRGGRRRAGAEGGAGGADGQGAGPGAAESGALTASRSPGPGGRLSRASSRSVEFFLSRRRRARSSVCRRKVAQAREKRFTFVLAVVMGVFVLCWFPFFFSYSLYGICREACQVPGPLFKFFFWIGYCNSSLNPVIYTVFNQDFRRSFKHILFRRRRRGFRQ
The nature of experiment [8]: inhibitors of larval lipid processing in zebrafish, primary screen, whole organism, PED6 fluorescence, gall bladder and intestine (AID 686;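 active = a full or partial loss of lipid-probe fluorescence in the fish gall bladder, intestine or both, judged by eye; inactive = no fluorescence loss, or compound toxic to the fish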;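 note: larvae 5 to 7 days old with five fish per well; signal comes from phospholipase A2 cleavage of quenched PED6 carried via bile; overnight exposure to compound and PED6 before scoring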). Conditions: Zebrafish larvae PED6 lipid processing, fluorescence scoring; screened at 20 µM (by protocol). The gist of the method:
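Test system – live zebrafish larvae aged 5-7 days, whole organism · Buffer or medium – E3 fish medium · Reagent – quenched phospholipase substrate PED6, 100 nM final, ingested by larvae · Doses – 20 µM single dose · Incubation – overnight compound and PED6 incubation · Technique – visual fluorescence microscopy scoring of gall bladder, gut · Read-out basis – visual per-well fluorescence inhibition score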

Experiment [9] in a line: loss of swimming-algae plug formation – whole organism, Chlamydomonas reinhardtii, WT vs cilia-less mutant, absorbance, 96-well, primary screen (AID 463189;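 active = inhibition at or above 50% relative to wild type and mutant plate controls; inactive = inhibition below 50%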;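 note: 0% = wild type cc124 cells in DMSO and 100% = ciliumless bld1 mutant cells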). Conditions: Chlamydomonas reinhardtii gravitaxis, OD600 absorbance, 2 days; at 10 µM; stronger effect = higher value.
The mark [10] stands for this setting: measured here: cell density z-score.
The mark [11] stands for this setting: measured here: nuclear c-Myc green intensity z-score.
Setting [12] is: measured here: nuclear pErk red intensity z-score, stronger effect = higher value.

Activity calls are given as the source filed them.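 Rule for the calls, unless noted: active = compounds giving at least 50% inhibition in the cell-based MKP-3 phosphatase rescue imaging test; inactive = the rest.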

Consider seven compounds from PubChem BioAssay.

For orientation: inhibition means the drop in the measured response relative to a control, in per cent.

`CCOc1ccc(CC2CC(=O)NC2=O)cc1` (stereo unspecified): in experiment [1], the cell count worked out at 622. Besides, the inhibition in experiment [1] is 2.8% (inactive); in experiment [2], -113% (inactive); in experiment [4], -0.159% (inactive); in experiment [9] it was 9.39% (inactive). In addition, in experiment [2], the nuclei count was found to be 185%. The figures for the z-score in experiment [3] (setting [10]), in [3] (setting [11]) and in experiment [3] (setting [12]) were -0.992, -0.148 and 1.17, respectively. For the same compound, the fluorescence slope in experiment [5] was -0.484 (inactive). Also, the NADPH fluorescence slope in experiment [6] is -9.9e-05 (inactive). Also, the slope in experiment [7] is 0.00492 (inactive). In experiment [8], the outcome was inactive.

Take `CC(C)C1C(C#N)=C(N)Oc2n[nH]c(C(C)(C)C)c21` (stereo unspecified): the cell count in [1] came out at 391. Also, the inhibition is -8.2% (inactive) in experiment [1], -118% (inactive) in experiment [2], -2.91% (inactive) in [4] and -1.5% (inactive) in experiment [9]. The same compound showed a nuclei count in experiment [2] of 157%. Further, the z-score was 0.159 in [3] (setting [10]), 1.21 in [3] (setting [11]) and -1.21 in [3] (setting [12]). For the same compound, in experiment [5], the fluorescence slope was -0.429 (inactive). The NADPH fluorescence slope in experiment [6] is -4.6e-05 (inactive). Moreover, the slope in experiment [7] was 0.00626 (inactive). In experiment [8], the compound was classed as inactive.

As for `CCCOc1ccc(N2C(=O)CC(N(CCC)C(=O)CCC(=O)O)C2=O)cc1` (stereo unspecified), in experiment [1], the cell count worked out at 468. In addition, the inhibition in experiment [1] is -11.6% (inactive); in experiment [2] it was -161% (inactive); in experiment [4] it was 7.7% (inactive); in experiment [9], 11.3% (inactive). For the same compound, the nuclei count in experiment [2] turned out to be 204%. Moreover, the z-score in experiment [3] (setting [10]) was -1.24; in [3] (setting [11]) it was -0.331; in [3] (setting [12]) it was -0.093. Further, the fluorescence slope in experiment [5] is -0.384 (inactive). Further, in [6], the NADPH fluorescence slope is -9.2e-06 (inactive). Further, the slope in experiment [7] is 0.00456 (inactive). Also, the outcome in [8] is “inactive; toxic”.

With `COc1ccc(OC)c(C2NC(=O)c3sc(=S)n(-c4ccccc4)c3N2)c1` (stereo unspecified), the cell count in experiment [1] turned out to be 612. Also, the inhibition in [1] was -8.4% (inactive); in experiment [2], -60.3% (inactive); in [4] it was -6.86% (inactive); in experiment [9] it was -6.25% (inactive). Also, in [2], the nuclei count is 159%. For the same compound, the z-score in [3] (setting [10]) was -1; in [3] (setting [11]), 0.762; in experiment [3] (setting [12]) it was 1.43. Further, in experiment [5], the fluorescence slope was -0.369 (inactive). Besides, the NADPH fluorescence slope in [6] is -6.5e-05 (inactive). Also, the slope in experiment [7] is 0.00525 (inactive). For the same compound, in experiment [8], the call was inactive.

In the case of `COc1ccc(/C(O)=C2\C(=O)C(=O)N(c3cc(C)on3)C2c2cccc(OC)c2OC)cc1C` (stereo unspecified), in [1], the cell count was 531. Also, the inhibition in experiment [1] is -1.2% (inactive); in experiment [2], -148% (inactive); in experiment [4] it was 1.75% (inactive); in [9], -15.3% (inactive). In addition, in experiment [2], the nuclei count came to 129%. The z-score in [3] (setting [10]) is -0.589; in experiment [3] (setting [11]), 1.28; in experiment [3] (setting [12]), 0.634. Besides, the fluorescence slope in experiment [5] was -0.5 (inactive). In addition, the NADPH fluorescence slope in experiment [6] was -2.6e-05 (inactive). For the same compound, the slope in experiment [7] was 0.00468 (inactive). For the same compound, in experiment [8], the compound was called inactive.

With `COc1ccc2oc(=O)c(-c3nc(C)cs3)cc2c1`, the cell count in experiment [1] stood at 523. Besides, the inhibition in [1] is -9.3% (inactive); in experiment [2], -79.5% (inactive); in [4] it was -2.07% (inactive); in [9], 26.4% (inactive). In experiment [2], this compound registered a nuclei count of 135%. Also, the z-score in experiment [3] (setting [10]) was -0.969; in [3] (setting [11]), 0.963; in experiment [3] (setting [12]), 1.41. For the same compound, the fluorescence slope in experiment [5] was -0.302 (inactive). Further, the NADPH fluorescence slope in [6] is -3.5e-05 (inactive). In experiment [7], the slope is 0.00534 (inactive). Besides, the compound was called inactive in experiment [8].

With `CC1(c2ccco2)NC(=O)NC1=O` (stereo unspecified), in experiment [1], the cell count is 665. Further, the inhibition in experiment [1] was -2.9% (inactive); in [2], -112% (inactive); in [4] it was -3.98% (inactive); in experiment [9] it was -5.4% (inactive). The same compound returned a nuclei count in experiment [2] of 160%. Besides, the z-score in experiment [3] (setting [10]) is -0.981; in experiment [3] (setting [11]), -0.00713; in [3] (setting [12]), 0.00425. Besides, the fluorescence slope in [5] was -0.492 (inactive). Further, the NADPH fluorescence slope in experiment [6] was -0.00016 (inactive). The slope in experiment [7] is 0.00442 (inactive). Besides, the result in experiment [8] was inactive.
